Source: PubChem
CHO parental Ca – signal in parental CHO cells, OX1R antagonist counter-screen. AID 463079. 330,000 tested, 0.63% active. parental CHO-K1, ATP-induced calcium, Fluo-8 fluorescence. inhibition, % at 5.6 µM;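 active = inhibition above that plate's mean sample inhibition plus 3 SD, cut at about 26% in these data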;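 note: 0% = ATP-challenged DMSO wells and 100% = DMSO wells without ATP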
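Test system: untransfected parental CHO cell line. Compound: one dose, 5.6 µM nominal. Detection: intracellular calcium via Fluo-8 no-wash fluorescent dye. Measure: % inhibition. Benchmarks: ATP-challenged DMSO wells low, unchallenged DMSO wells high.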
CHO-K1 Ca ag – M1 agonist counterscreen hit in parental CHO-K1 cells. 360,000 tested, 0.48% active. activation, % at 3 µM. Fluo-8 calcium fluorescence; scaled to maximal ATP response, vehicle zero. AID 602248; in the data active = activation above about 15%;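 note: untransfected CHO-K1 host cells lacking M1 receptor as counterscreen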
OX1R antag-1 – blocks the human orexin 1 receptor; O43613; OX1R-expressing cells, FRET antagonist read-out; inhibition, % at 6.6 µM; 330,000 tested, 1.8% active; AID 485270; in the data active = inhibition mostly above about 38%, no sharp cut-off; inactive = mostly below about 40%;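 note: 0% = agonist challenge alone and 100% = reference antagonist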
Target sequence (O43613 whole entry, looked up): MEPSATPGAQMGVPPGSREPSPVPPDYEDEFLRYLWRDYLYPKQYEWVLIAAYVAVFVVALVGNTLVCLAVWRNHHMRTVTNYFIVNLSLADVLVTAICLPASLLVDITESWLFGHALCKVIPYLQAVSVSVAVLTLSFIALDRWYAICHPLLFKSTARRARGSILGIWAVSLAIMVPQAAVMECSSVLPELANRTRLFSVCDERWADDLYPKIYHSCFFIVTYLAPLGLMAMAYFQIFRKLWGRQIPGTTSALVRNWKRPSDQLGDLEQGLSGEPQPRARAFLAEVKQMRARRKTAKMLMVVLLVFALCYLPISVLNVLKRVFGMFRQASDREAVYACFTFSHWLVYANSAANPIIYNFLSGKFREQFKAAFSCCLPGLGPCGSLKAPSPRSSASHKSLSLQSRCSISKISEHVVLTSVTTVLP
OX1R antag-2 – antagonists of human orexin 1 receptor; CHO/OX1R cells, Fluo-8 calcium fluorescence, orexin A; O43613; 330,000 tested, 0.43% active; inhibition, % at 5 µM;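 active = inhibition above its plate's threshold, mean inhibition of all tested compounds on the plate plus 3 SD, cut at about 37% in these data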;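 note: 0% = orexin A challenge wells and 100% = SB-334867-A antagonist wells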
CHO-K1 Ca antag – M1 antagonist counterscreen hit in parental CHO-K1 cells | ATP-induced calcium, Fluo-8 fluorescence | inhibition, % at 3 µM | 360,000 tested, 0.6% active;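 active = inhibition above a per-plate cutoff, the plate's mean sample inhibition plus 3 SD, cut at about 24% in these data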;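 note: 0% = DMSO plus EC80 ATP and 100% = DMSO alone without ATP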
M1 PAM parental – counter-screen for M1 PAMs: effect in parental CHO-K1 cells; ATP EC20, Fluo-8 calcium fluorescence; 0% at ATP EC20, 100% at ATP max; activation, % at 3 µM; 360,000 tested, 0.02% active;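 active = activation above the run cutoff, the mean activation of all test compounds plus 3 SD, cut at about 40% in these data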;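 note: peak over basal fluorescence ratio in a 140 s read after ATP addition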
Numbers without * were called inactive; x = not tested or not shown. Shown are actives, neighbours in structure and some others; about 2.9% of the full set was active somewhere.

SMILES	CHO parental Ca	CHO-K1 Ca ag	OX1R antag-1	OX1R antag-2	CHO-K1 Ca antag	M1 PAM parental
O=C(Nc1ccc(SC(F)F)cc1)c1ccc2nccnc2c1	51.9*	16.7*	51.8*	85.6*	-1.2	-10.9
O=[N+]([O-])c1ccc(NN=C2CCCCC2)c([N+](=O)[O-])c1	x	1.6	x	x	-6.8	14.3
COc1ccc(NC(=O)COC(=O)C2CCN(C(=O)c3ccc(Cl)cc3)CC2)c([N+](=O)[O-])c1	-18.2	4.0	37.6*	10.4	-16.1	7.8
COc1ccc(S(=O)(=O)N2CCN(C(c3ccccc3)c3ccccc3)CC2)cc1NC(C)=O	0.2	0.0	4.8	-10.8	8.4	4.9
CC(=NNC(=O)c1ccncc1)c1ccc2ccccc2c1O	x	68.8*	x	x	15.5	-20.4
COc1ccc(C(=O)Oc2cc(N)n(S(=O)(=O)c3ccc(C)cc3)n2)cc1	-19.7	0.8	28.4	-17.5	-10.4	15.5
Cc1ccc(OCCn2c(=O)sc3ccccc32)cc1	-13.8	-0.1	16.2	-32.6	-3.9	10.9
COc1ccc(C(=O)C=Cc2ccc3c(c2)OCO3)cc1OC	x	1.0	x	x	-9.3	9.2
Cc1c(Cl)cccc1NC(=O)c1ncn[nH]1	-11.7	0.1	21.3	-7.1	-0.2	-8.5
Cc1cc(C)c(S(=O)(=O)Nc2cc(SCC(=O)O)c(O)c3ccccc23)cc1C	-17.1	x	58.1*	-15.2	x	x
O=c1[nH]c2ccc(N/C(=N/S(=O)(=O)c3ccccc3)c3ccccc3)cc2[nH]1	19.3	-0.1	-5.7	5.1	27.3*	-12.9
COc1ccccc1N(C(=O)c1csnn1)C(C(=O)NC1CCCC1)c1ccccc1 (centres undefined)	-10.4	0.1	29.7	-26.3	-14.8	-2.0
Nc1nc(-c2ccccc2)nc2sc3c(c12)CCCC3	-9.0	-0.3	68.3*	5.6	17.1	-15.3
CCc1nnc2n1N=C(c1ccc([N+](=O)[O-])cc1)CS2	-10.9	0.3	56.1*	-11.8	-6.2	9.4
O=[N+]([O-])c1cc(-c2ccc(/C=N\n3cnnc3)o2)cc([N+](=O)[O-])c1	-8.8	0.5	69.3*	-13.7	-9.0	5.8
CC(=O)Nc1ccc(SCC(=O)Nc2ccccc2-c2ccccc2)cc1	-8.0	1.0	29.4	-12.4	29.7*	-10.8
Cc1ccc(S(=O)(=O)N2CCC(C(=O)Nc3ccc(S(=O)(=O)N4CCCC4)cc3)CC2)cc1C	3.1	1.0	-2.7	-13.7	4.8	12.3
CCc1cccc(C)c1NC(=S)NCC(c1cccnc1)N(C)C (centres undefined)	-7.1	17.1*	11.4	-11.4	8.3	-5.3
CCCCNc1nc2ccccc2nc1NS(=O)(=O)c1ccc(F)cc1	-9.6	1.0	11.2	-28.6	7.4	-5.9
Cc1cc(NC(=O)/C=C/c2ccccc2Cl)no1	7.9	-0.1	7.5	0.3	0.8	8.5
O=c1oc2ccc(Br)cc2cc1-c1nc2ccccc2o1	14.6	0.5	14.5	2.3	-10.2	3.5
CC1(C(=O)NS(=O)(=O)c2ccccc2Cl)CCN1C(=O)Cc1ccc(Cl)cc1Cl (centres undefined)	x	0.1	x	x	1.5	1.2
CSCCC(NC(=O)c1ccccc1)C(=O)NCCCn1nc(C)cc1C (centres undefined)	-13.7	0.3	14.7	-38.5	-1.1	-12.8
O=C(Cn1nc(C(=O)O)c2ccccc2c1=O)Nc1cc(S(=O)(=O)N2CCCCC2)ccc1Cl	-11.5	-0.5	-1.7	-10.2	-11.9	25.6
COc1ccc(-c2cn3cc(C(=O)NN)ccc3n2)cc1	53.6*	0.6	27.0	57.2*	-15.7	9.7
SMILES	CHO parental Ca	CHO-K1 Ca ag	OX1R antag-1	OX1R antag-2	CHO-K1 Ca antag	M1 PAM parental
O=C(Nc1ccc(F)c(Cl)c1)Nc1csc2ccccc12	40.5*	13.3	67.0*	50.1*	27.6*	-10.5
Cc1cc(NC(=O)c2ccc3nccnc3c2)ccc1Br	-3.3	6.7	48.2*	12.4	-4.7	4.0
CN(NS(=O)(=O)c1ccc(Br)cc1)c1nc(C(F)(F)F)nc2ccccc12	16.6	6.0	62.7*	-16.5	-11.6	14.5
CC1(C(=O)OCC(=O)NC(=O)NCc2ccccc2)CC1(Cl)Cl (centres undefined)	-19.5	15.2*	11.8	-15.0	-10.4	19.1
CCCN1C(=O)C(=O)c2cc(Cl)ccc21	-11.4	0.4	49.2*	3.0	-8.5	21.8
CCn1c(SCC(=O)Nc2nc(-c3ccc(C)cc3)cs2)nnc1-c1ccccc1	-28.4	0.2	15.3	-27.3	0.8	9.6
CCn1c(SCc2ccccc2)nc2c1c(=O)[nH]c(=O)n2C	-5.8	1.1	10.5	-11.6	-17.8	19.9
COc1cccc([C@@H]2CC=C(C(=O)O)[C@H](c3cccc(Cl)c3)N2S(=O)(=O)c2ccc(C)cc2)c1	-17.4	-0.1	68.6*	9.1	-3.9	3.4
CCOC(=O)/C=C1/N(C)c2ccccc2C1(C)C	-1.5	1.9	10.5	-12.7	-17.6	15.5
Cc1cccc(C(=O)OCC(=O)N(CC(C)C)c2c(N)n(Cc3ccccc3)c(=O)[nH]c2=O)c1C	x	0.0	x	x	0.7	-7.7
CN1/C(=C\P(=O)(N(C)C)N(C)C)C(C)(C)c2ccccc21	44.6*	2.1	25.1	77.3*	16.0	4.6
COc1cc(=O)[nH]c(SCC(=O)Nc2nc3c(s2)CCCC3)n1	-4.3	0.7	6.3	-12.9	-6.8	13.0
O=C(Cc1cccc(NC(=O)C2CCN(C(=O)CCc3ccccc3)CC2)c1)Nc1cccc(C(=O)N2CCCC2)c1	-12.4	-0.7	3.6	-29.2	-4.8	7.0
O=C(O)c1ccc(N/N=C/c2cn(Cc3ccccc3F)c3ccccc23)cc1	13.3	23.1*	5.4	8.3	8.5	0.8
CC1CCCN(C(=O)COC(=O)Cc2c(F)cccc2Cl)C1 (centres undefined)	-12.5	0.8	12.9	-8.9	-8.8	-2.9
Cc1cccc(OCC(=O)N2CCc3ccccc3C2)c1C	x	0.4	x	x	-2.1	5.1
Cc1ccccc1Nc1ccc2nonc2c1[N+](=O)[O-]	x	0.1	x	x	-1.6	-10.2
Cc1nc2ccccc2c(=O)n1CCc1ccccc1	-9.6	2.7	32.6	-12.1	3.8	6.4
CCOC(=O)c1c(C)[nH]c(C(=O)CN2C(=O)NC(C)(c3ccc(C)cc3)C2=O)c1C (centres undefined)	-27.8	18.9*	-5.7	-18.9	1.7	28.1
Cc1ccc(S(=O)(=O)Nc2cccc(C(=O)NCC(c3ccc(F)cc3)N3CCOCC3)c2)cc1 (centres undefined)	-16.9	0.1	35.6*	14.6	-7.0	-5.7
CCCCCCSc1ccc(-c2nc3ccc(C)cn3c2NCCCC)cc1OC	x	0.8	x	x	-17.0	7.4
COc1cccc(Cn2nnc(C(=O)Nc3cc(C)ccc3OC)c2N)c1	-6.5	-0.3	15.2	-4.6	25.8*	-12.5
Cc1nn(Cc2ccc(C(=O)N3CCN(C(=O)c4ccco4)CC3)o2)c(C)c1[N+](=O)[O-]	-12.2	1.3	66.2*	-17.2	0.9	0.3
COc1ccccc1Oc1ccc2c(c1)C(=O)N(c1cccc3ncccc13)C2=O	x	11.0	x	x	24.1*	1.5
